Data on two molecules can be found in publication PMC3217903 (Biochemistry, 2011).

A short description of assay [1]: IP6 binding to free PH domain, intrinsic tryptophan fluorescence titration. As to conditions: read-out: KD(IP6); free PH domain 0.5 μM, 25°C, binding buffer plus 10 mM DTT. The procedure, abridged:
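GST-fused PH domain (0.5 μM) titrated with IP6. Intrinsic Trp excitation 284 nm; emission 322 nm (GRP1) or 340 nm (PLCδ1). A parallel control with sodium phosphate at six times the IP6 concentration is subtracted after dilution correction. KD from nonlinear least-squares hyperbolic fit. Triplicate titrations, mean ±1 SD; reported constants average ≥3 independent fits.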

A short description of assay [2]: Competitive displacement assay. Format: binding. Particulars: ratio of equilibrium KD values. The procedure, abridged:
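Human GRP1 PH (residues 255–392) or mouse PLCδ1 PH (12–142) GST fusions, made in E. coli BL21. Sonicated vesicles mimic the plasma membrane (PE/PC/PS/PI/SM/CH/dPE/PIPn, 27.5/10.5/21/4.5/4.5/25/5/2 mol%). Sample: 0.5 μM protein, 300 μM total lipid, 3 μM accessible PI(4,5)P2 or PI(3,4,5)P3, pH 7.4 HEPES/KCl buffer plus 10 mM DTT, 25°C. IP6 titrated while FRET decrease is monitored. Protein-free control subtracted. KD(PIPn) calculated from fitted KI(IP6)app and KD(IP6).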

Assay [3] is described as follows: Stopped-flow association and dissociation kinetics, PM. Format: binding. The procedure, abridged:
(§1)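 Stopped-flow FRET in binding buffer plus 10 mM DTT, 25°C, on plasma-membrane-mimic vesicles. Association: 0.5 μM PH domain mixed with vesicles (300 μM total lipid, 3 μM accessible PIP); kon from the dominant fast phase of a double-exponential fit. Dissociation: preformed complex mixed with excess IP6 (PI(3,4,5)P3: 10 mM wild type, 20 mM mutants; PI(4,5)P2: 8 mM). KD = koff/kon; ≥3 runs averaged.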

Assay in assay [4]: as above
The format is binding. The procedure, abridged:
as §1
The source holds these as a separate data set.

A further assay deals with NIH 3T3 cells. The assay can be described thus: Live cell imaging of plasma membrane targeting of citrine-coupled PH domains. Format: cell-based. Particulars: serum-starved NIH 3T3 cells. In outline: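 NIH 3T3 fibroblasts grown in DMEM with 10% FBS and transfected with Lipofectamine 2000 (4 μg DNA) with N-terminal citrine–PH fusions. Replated 24–48 h post-transfection, then serum-starved 6 h in DMEM with 0.2% BSA at 37°C. Imaged live by wide-field fluorescence microscopy in HEPES-buffered HBSS, pH 7.4, with 0.01% BSA.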

B1: WT: native PH domain of human GRP1 (residues 255–392), GST-fusion purified; citrine fusion in cells (protein, UniProt O43739 255-392, looked up, fragment)
chain: GNDLTHTFFNPDREGWLLKLGGGRVKTWKRRWFILTDNCLYYFEYTTDKEPRGIIPLENLSIREVEDPRKPNCFELYNPSHKGQVIKACKTEADGRVVEGNHVVYRISAPSPEEKEEWMKSIKASISRDPFYDMLATR
modifications: PH domain GST or citrine fusion
In general, koff refers to a measure of how fast the partners let go of each other. Read a high koff as a short-lived complex. On to B1, for which the Kd is 20000 ± 3000 nM in assay [1] and 55 ± 1 nM in assay [3] (read-out: KD (koff/kon), PM(+)PI(3,4,5)P3, calculated from kinetic constants). Also, in assay [2], the “weaker binding of membrane-bound PI(4,5)P2 than PI(3,4,5)P3” value was “over 200 fold”. In addition, the kon in assay [3] (PM(+)PI(3,4,5)P3, 25°C) is 14 ± 1 ×10^6 M^−1 s^−1. In assay [3] (PM(+)PI(3,4,5)P3, excess IP6, 25°C), this molecule registered a koff of 0.79 ± 0.01 s⁻¹.

B2: PLCδ1: PH domain of mouse PLCδ1 (residues 12–142), PI(4,5)P2-specific control (protein, UniProt Q8R3B1 12-142, looked up, fragment)
chain: GLQDDPDLQALLKGSQLLKVKSSSWRRERFYKLQEDCKTIWQESRKVMRSPESQLFSIEDIQEVRMGHRTEGLEKFARDIPEDRCFSIVFKDQRNTLDLIAPSPADVQHWVQGLRKIIDRSGSMDQRQKLQ
modifications: PH domain
In the case of B2, the Kd in assay [1] was 4000 ± 1000 nM; in assay [4] (read-out: KD (koff/kon), PM(+)PI(4,5)P2, calculated from kinetic constants), 81 ± 5 nM. In assay [4] (PM(+)PI(4,5)P2, 25°C), the kon is 180 ± 10 ×10^6 M^−1 s^−1. Besides, in assay [4] (PM(+)PI(4,5)P2, excess IP6, 25°C), the koff worked out at 15 ± 1 s⁻¹. For the same molecule, the “relocation from plasma membrane to cytoplasm on PI(4,5)P2 hydrolysis” value with NIH 3T3 cells (20 μM ionomycin, 2 mM extracellular Ca2+, three minute) was “fully relocates”. Further, the “cellular distribution in resting cells” value in the assay on NIH 3T3 cells (citrine fusion) is on record as “targeted to plasma membrane”.
